Six compounds from ChEMBL document CHEMBL3271979, “Inhibition of solid tumors by nitrosoureas. 1. Lewis lung carcinoma” (1977) can be followed below.

A short description of test [1]: Antitumor activity against mouse advanced Lewis lung carcinoma allografted in BDF1 mouse assessed as increase in host life span at 30 mg/kg, ip administered as single dose on 7th day post-tumor implantation. In kind it is functional. As to conditions: route intraperitoneal. In a few lines:
(§1)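 BDF1 mice (C57Blk/6 × DBA/2) implanted sc by trocar with about 40 mg Lewis lung tumor fragments from bacteriologically sterile donors. Advanced-disease groups held tumors of about 400 mg by day 6-7, sized by caliper (w = ab²/2). Single ip injection on day 7, in water or saline vehicle, at or below the LD10 in normal mice. Tumors measured at least twice weekly.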

Test [2] relates to Mus musculus. Description: Antitumor activity against mouse advanced Lewis lung carcinoma allografted in ip dosed BDF1 mouse assessed as disease cure administered as single dose on day 6 or 7 post-tumor implantation. In kind it is functional, organism-based. In a few lines: (§2)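 BDF1 mice (C57Blk/6 × DBA/2) implanted sc by trocar with Lewis lung tumor fragments of about 40 mg, taken only from bacteriologically sterile donor tumors. Mice bearing tumors of about 400 mg (day 6-7) were selected. Each received a single ip dose on day 7, at or below the LD10 in normal mice. Groups were of 10 mice. Tumor weight was taken from calipers as w = ab²/2, measured at least twice weekly. Matched non-tumor mice served as toxicity controls.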

The nature of test [3]: Antitumor activity against mouse advanced Lewis lung carcinoma allografted in BDF1 mouse assessed as increase in host life span at 29 mg/kg, ip administered as single dose on 7th day post-tumor implantation. In kind it is functional. As to conditions: route intraperitoneal. Put shortly: as §1
Test [4] is described as follows: Antitumor activity against mouse advanced Lewis lung carcinoma allografted in BDF1 mouse assessed as increase in host life span at 27 mg/kg, ip administered as single dose on 7th day post-tumor implantation. In kind it is functional. As to conditions: route intraperitoneal. Put shortly:
as §1

Test [5] relates to Mus musculus. Description: Antitumor activity against mouse advanced Lewis lung carcinoma allografted in BDF1 mouse assessed as disease cure at 41 mg/kg, ip administered as single dose on 7th day post-tumor implantation measured for 80 days post-drug treatment. The class given is functional, organism-based. The arrangement: dose 41 mg/kg. Put shortly: as §2
Test [6] deals with Mus musculus. Put plainly: Antitumor activity against mouse advanced Lewis lung carcinoma allografted in BDF1 mouse assessed as complete regression of established tumor at 41 mg/kg, ip administered as single dose on 7th day post-tumor implantation. In kind it is functional, organism-based. The arrangement: dose 41 mg/kg. Put shortly: as §2
Test [7] in a line: Antitumor activity against mouse advanced Lewis lung carcinoma allografted in ip dosed BDF1 mouse assessed as increase in host lifespan administered as single dose on day 6 or 7 post-tumor implantation. In kind it is functional. Put shortly: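 Advanced Lewis lung model: about 40 mg fragments implanted sc by trocar into BDF1 mice, and mice with tumors of about 400 mg (day 6-7) selected. Tumor weight from calipers, w = ab²/2. Agent given as one ip dose in distilled water or physiological saline. Nontumor-bearing mice received matching doses as toxicity controls.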

Test [8] relates to Mus musculus. Description: Antitumor activity against mouse advanced Lewis lung carcinoma allografted in ip dosed BDF1 mouse assessed as complete regression of established tumor administered as single dose on day 6 or 7 post-tumor implantation. The class given is functional, organism-based. In a few lines:
as §2

In test [9] the test system is Mus musculus. Description: Antitumor activity against mouse advanced Lewis lung carcinoma allografted in BDF1 mouse assessed as disease cure at 27 mg/kg, ip administered as single dose on 7th day post-tumor implantation measured for 80 days post-drug treatment. The class given is functional, organism-based. Also noted: dose 27 mg/kg. Put shortly:
as §2

The test system of test [10] is Mus musculus. Put plainly: Antitumor activity against mouse advanced Lewis lung carcinoma allografted in BDF1 mouse assessed as complete regression of established tumor at 27 mg/kg, ip administered as single dose on 7th day post-tumor implantation. The class given is functional, organism-based. The arrangement: dose 27 mg/kg. Put shortly: as §2
Test [11] in a line: Antitumor activity against mouse advanced Lewis lung carcinoma allografted in BDF1 mouse assessed as increase in host life span at 41 mg/kg, ip administered as single dose on 7th day post-tumor implantation. The class given is functional. As to conditions: route intraperitoneal. Put shortly: as §1
Test [12] concerns Mus musculus. Put plainly: Antitumor activity against mouse advanced Lewis lung carcinoma allografted in BDF1 mouse assessed as disease cure at 67 mg/kg, ip administered as single dose on 7th day post-tumor implantation measured for 80 days post-drug treatment. In kind it is functional, organism-based. The arrangement: dose 67 mg/kg. Put shortly: as §2
The nature of test [13]: Antitumor activity against mouse advanced Lewis lung carcinoma allografted in BDF1 mouse assessed as increase in host life span at 67 mg/kg, ip administered as single dose on 7th day post-tumor implantation. The class given is functional. The settings on record: route intraperitoneal. In a few lines:
as §1

For test [14], the system named is Mus musculus. Description: Antitumor activity against mouse advanced Lewis lung carcinoma allografted in BDF1 mouse assessed as complete regression of established tumor at 30 mg/kg, ip administered as single dose on 7th day post-tumor implantation. The class given is functional, organism-based. Also noted: dose 30 mg/kg. Put shortly: as §2
Test [15] concerns Mus musculus. Put plainly: Antitumor activity against mouse advanced Lewis lung carcinoma allografted in BDF1 mouse assessed as disease cure at 30 mg/kg, ip administered as single dose on 7th day post-tumor implantation measured for 80 days post-drug treatment. In kind it is functional, organism-based. Also noted: dose 30 mg/kg. In a few lines:
as §2

The test system of test [16] is Mus musculus. Description: Antitumor activity against mouse advanced Lewis lung carcinoma allografted in BDF1 mouse assessed as disease cure at 45 mg/kg, ip administered as single dose on 7th day post-tumor implantation measured for 80 days post-drug treatment. In kind it is functional, organism-based. The arrangement: dose 45 mg/kg. In a few lines:
as §2

Test [17] is described as follows: Antitumor activity against mouse advanced Lewis lung carcinoma allografted in BDF1 mouse assessed as increase in host life span at 45 mg/kg, ip administered as single dose on 7th day post-tumor implantation. The class given is functional. The settings on record: route intraperitoneal. In a few lines:
as §1

Test [18] can be described thus: Antitumor activity against mouse advanced Lewis lung carcinoma allografted in BDF1 mouse assessed as increase in host life span at 90 mg/kg, ip administered as single dose on 7th day post-tumor implantation. The settings on record: route intraperitoneal. In kind it is functional. In a few lines: as §1
Test [19] concerns Mus musculus. Description: Antitumor activity against mouse advanced Lewis lung carcinoma allografted in BDF1 mouse assessed as disease cure at 90 mg/kg, ip administered as single dose on 7th day post-tumor implantation measured for 80 days post-drug treatment. The arrangement: dose 90 mg/kg. The class given is functional, organism-based. Put shortly: as §2
A short description of test [20]: Antitumor activity against mouse advanced Lewis lung carcinoma allografted in BDF1 mouse assessed as increase in host life span at 9 mg/kg, ip administered as single dose on 7th day post-tumor implantation. The class given is functional. As to conditions: route intraperitoneal. Put shortly:
as §1

In test [21] the test system is Mus musculus. Put plainly: Antitumor activity against mouse advanced Lewis lung carcinoma allografted in BDF1 mouse assessed as complete regression of established tumor at 9 mg/kg, ip administered as single dose on 7th day post-tumor implantation. The arrangement: dose 9 mg/kg. In kind it is functional, organism-based. Put shortly:
as §2

Test [22] concerns Mus musculus. Put plainly: Antitumor activity against mouse advanced Lewis lung carcinoma allografted in BDF1 mouse assessed as disease cure at 9 mg/kg, ip administered as single dose on 7th day post-tumor implantation measured for 80 days post-drug treatment. In kind it is functional, organism-based. Also noted: dose 9 mg/kg. Put shortly: as §2

Activity calls are given as the source filed them. The rule behind the calls is not given here.

Usually ILS stands for how much longer treated animals lived than controls.

`CCOC(=O)[C@H]1CC[C@H](NC(=O)N(CCCl)N=O)CC1`: the ILS at 30 mg/kg in test [1] turned out to be 68%. For the same compound, the result with Mus musculus [2] was Active. For the same compound, the ILS at 29 mg/kg in test [3] is 75%.

For `O=NN(CCF)C(=O)NC1CSCSC1`, the increase in lifespan (ILS) at 27 mg/kg in test [4] was 40%. Moreover, the outcome in the test with Mus musculus [5], with Mus musculus [2] and in the test with Mus musculus [9] was inactive. For the same compound, the inhibition result in the test on Mus musculus [6], in the test on Mus musculus [8] and in the test with Mus musculus [10] was “inactive” in each case. Moreover, in test [7], the increase in lifespan (ILS) is over 25%. Besides, the ILS at 41 mg/kg in test [11] turned out to be 21%.

Take `CC[C@H]1CC[C@H](NC(=O)N(CCCl)N=O)CC1`: the result in the test on Mus musculus [12] and in the test with Mus musculus [2] was inactive. Also, the inhibition result in the test on Mus musculus [8] was “Active”. Besides, the increase in lifespan (ILS) at 67 mg/kg in test [13] is 17%.

For the compound `CCOC(=O)[C@H]1CCC[C@@H](NC(=O)N(CCCl)N=O)C1` (relative stereo), the inhibition entry in the test on Mus musculus [14] is “inactive”. The result in the test on Mus musculus [15], in the test with Mus musculus [16] and in the test on Mus musculus [2] was inactive. Besides, the increase in lifespan (ILS) at 30 mg/kg in test [1] came out at 62%. Also, the inhibition result in the test on Mus musculus [8] was “Active”. In addition, the increase in lifespan (ILS) at 45 mg/kg in test [17] is 0%.

On to `O=NN(CCCl)C(=O)N[C@H]1CCCC[C@H]1Cl` (relative stereo), for which the ILS in [7] is recorded as over 25%. Moreover, the result with Mus musculus [2] and in the test on Mus musculus [19] was inactive. The increase in life span (ILS) at 90 mg/kg in test [18] was 62%.

As for `O=NN(CCF)C(=O)NC1CC2CCC1C2` (stereo not given), the increase in lifespan (ILS) at 9 mg/kg in test [20] is 40%. Besides, in the test on Mus musculus [21], the inhibition result is “inactive”. The result in the test on Mus musculus [22] was inactive.
